According to ChEMBL document CHEMBL3769376, “Discovery of I-BRD9, a Selective Cell Active Chemical Probe for Bromodomain Containing Protein 9 Inhibition” (J Med Chem, 2016):
Activity calls are given as the source filed them. No cut-off for these calls is given here.

Key:
[1] = target: Bromodomain-containing protein 3 (Homo sapiens, UniProt Q15059); assay: Inhibition of BRD3 in human HUT78 cells incubated for 45 mins by chemoproteomic competition binding assay; assay type: cell-based
Summary of the method: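 Nuclear and tight-chromatin extracts were prepared from HuT78 cells grown in spinner flasks. Compound was spiked into the mixed extracts at a range of doses and incubated for 45 min at 4 °C. Extracts were then incubated with sepharose beads derivatised with 2.0 mM of an amine-bearing bromodomain ligand. Beads were washed with 0.2% NP-40 lysis buffer and eluted in SDS/DTT. BRD3 was read out by Western blot.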

[2] = target: Potassium voltage-gated channel subfamily A member 5 (Homo sapiens) (UniProt P22460); assay: Inhibition of human Kv1.5 channel at <5 uM by electrophysiology
[3] = target: Sodium channel protein type 5 subunit alpha (Homo sapiens, UniProt Q14524); assay: Inhibition of human Nav1.5 channel at <5 uM by electrophysiology
Sequence of Sodium channel protein type 5 subunit alpha (Q14524 whole entry): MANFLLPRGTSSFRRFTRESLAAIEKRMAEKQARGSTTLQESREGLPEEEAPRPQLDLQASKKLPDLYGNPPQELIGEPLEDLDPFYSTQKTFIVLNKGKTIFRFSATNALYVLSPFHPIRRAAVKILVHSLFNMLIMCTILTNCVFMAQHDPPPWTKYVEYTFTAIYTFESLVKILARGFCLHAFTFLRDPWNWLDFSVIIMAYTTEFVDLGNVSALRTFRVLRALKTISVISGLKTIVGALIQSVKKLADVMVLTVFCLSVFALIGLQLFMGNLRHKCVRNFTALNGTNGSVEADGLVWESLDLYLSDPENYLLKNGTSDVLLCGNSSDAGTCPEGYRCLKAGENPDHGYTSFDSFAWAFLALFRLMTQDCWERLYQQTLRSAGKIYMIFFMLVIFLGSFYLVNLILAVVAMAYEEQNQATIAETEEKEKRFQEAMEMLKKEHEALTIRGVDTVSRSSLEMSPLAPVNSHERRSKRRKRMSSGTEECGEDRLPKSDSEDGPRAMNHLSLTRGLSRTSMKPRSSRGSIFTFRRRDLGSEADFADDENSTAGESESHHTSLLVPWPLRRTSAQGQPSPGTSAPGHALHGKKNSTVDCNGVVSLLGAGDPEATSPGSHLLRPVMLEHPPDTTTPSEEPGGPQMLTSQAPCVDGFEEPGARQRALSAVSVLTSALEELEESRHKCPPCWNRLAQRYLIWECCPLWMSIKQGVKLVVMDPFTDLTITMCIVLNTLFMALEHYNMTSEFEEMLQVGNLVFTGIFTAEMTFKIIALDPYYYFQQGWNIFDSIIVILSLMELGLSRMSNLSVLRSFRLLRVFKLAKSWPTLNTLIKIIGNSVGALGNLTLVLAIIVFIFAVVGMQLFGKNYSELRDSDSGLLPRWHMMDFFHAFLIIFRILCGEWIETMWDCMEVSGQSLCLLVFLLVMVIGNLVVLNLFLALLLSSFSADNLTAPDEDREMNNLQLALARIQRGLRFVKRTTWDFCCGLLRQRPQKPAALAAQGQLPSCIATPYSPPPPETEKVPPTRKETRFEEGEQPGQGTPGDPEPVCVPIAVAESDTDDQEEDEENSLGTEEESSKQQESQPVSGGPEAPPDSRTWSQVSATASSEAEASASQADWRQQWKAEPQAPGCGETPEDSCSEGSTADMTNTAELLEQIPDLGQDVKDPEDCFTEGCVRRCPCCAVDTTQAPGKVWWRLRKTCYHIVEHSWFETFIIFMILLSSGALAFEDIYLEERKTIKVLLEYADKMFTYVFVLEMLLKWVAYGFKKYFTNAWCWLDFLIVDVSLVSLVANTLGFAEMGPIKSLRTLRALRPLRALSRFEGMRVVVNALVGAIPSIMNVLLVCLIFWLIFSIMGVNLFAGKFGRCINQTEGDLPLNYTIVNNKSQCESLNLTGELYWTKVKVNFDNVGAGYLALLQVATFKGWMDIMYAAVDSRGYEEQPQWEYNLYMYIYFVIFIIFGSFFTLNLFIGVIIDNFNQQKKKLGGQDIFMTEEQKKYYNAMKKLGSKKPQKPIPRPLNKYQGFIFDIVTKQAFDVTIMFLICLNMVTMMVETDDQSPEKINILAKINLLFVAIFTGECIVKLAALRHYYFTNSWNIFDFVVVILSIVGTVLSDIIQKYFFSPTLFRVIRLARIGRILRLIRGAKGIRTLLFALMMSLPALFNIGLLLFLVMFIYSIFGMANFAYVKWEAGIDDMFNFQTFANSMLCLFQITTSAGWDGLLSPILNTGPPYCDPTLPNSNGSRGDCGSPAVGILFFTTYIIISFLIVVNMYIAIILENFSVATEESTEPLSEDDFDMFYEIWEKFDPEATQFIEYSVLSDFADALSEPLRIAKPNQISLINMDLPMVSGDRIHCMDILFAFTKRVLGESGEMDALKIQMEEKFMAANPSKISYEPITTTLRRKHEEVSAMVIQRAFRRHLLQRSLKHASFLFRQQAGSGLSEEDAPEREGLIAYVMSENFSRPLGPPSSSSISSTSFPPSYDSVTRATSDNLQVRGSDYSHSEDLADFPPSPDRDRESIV

[4] = Lipophilicity, logD of the compound at pH 7.4; assay type: physicochemical; details: buffer
[5] = target: Alpha-2C adrenergic receptor (Homo sapiens) (UniProt P18825); assay: Inhibition of human alpha 2c adrenergic receptor at <5 uM by TR-FRET assay
Sequence of Alpha-2C adrenergic receptor (Homo sapiens) (P18825 whole entry): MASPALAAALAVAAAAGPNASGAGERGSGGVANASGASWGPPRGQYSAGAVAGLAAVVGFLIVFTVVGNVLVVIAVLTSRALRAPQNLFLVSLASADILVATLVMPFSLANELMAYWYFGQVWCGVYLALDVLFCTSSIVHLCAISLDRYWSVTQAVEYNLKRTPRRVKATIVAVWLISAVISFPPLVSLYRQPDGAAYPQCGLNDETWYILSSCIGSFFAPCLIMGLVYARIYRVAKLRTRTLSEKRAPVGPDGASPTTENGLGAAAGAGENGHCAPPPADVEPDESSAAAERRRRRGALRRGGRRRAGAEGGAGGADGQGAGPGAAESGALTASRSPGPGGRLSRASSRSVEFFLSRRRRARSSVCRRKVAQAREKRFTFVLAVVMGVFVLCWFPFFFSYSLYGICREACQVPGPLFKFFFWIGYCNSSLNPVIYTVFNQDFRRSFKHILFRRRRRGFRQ

[6] = target: Beta-2 adrenergic receptor (Homo sapiens) (UniProt P07550); assay: Agonist activity at human beta-2 adrenergic receptor at <5 uM by TR-FRET assay
Sequence of Beta-2 adrenergic receptor (Homo sapiens) (P07550 whole entry, looked up): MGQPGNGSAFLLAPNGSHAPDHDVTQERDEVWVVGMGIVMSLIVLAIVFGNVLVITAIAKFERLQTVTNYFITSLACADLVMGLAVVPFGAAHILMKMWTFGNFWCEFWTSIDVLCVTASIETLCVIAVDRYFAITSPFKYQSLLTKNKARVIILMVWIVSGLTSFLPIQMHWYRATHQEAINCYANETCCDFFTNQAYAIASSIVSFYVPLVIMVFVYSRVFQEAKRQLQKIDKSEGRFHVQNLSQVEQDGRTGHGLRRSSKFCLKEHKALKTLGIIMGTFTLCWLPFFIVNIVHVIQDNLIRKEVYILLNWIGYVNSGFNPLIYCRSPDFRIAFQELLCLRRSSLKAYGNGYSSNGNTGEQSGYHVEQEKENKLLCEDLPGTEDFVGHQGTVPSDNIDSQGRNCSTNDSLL

[7] = target: Beta-2 adrenergic receptor (Homo sapiens) (UniProt P07550); assay: Antagonist activity at human beta-2 adrenergic receptor at <5 uM by TR-FRET assay
[8] = target: D(2) dopamine receptor (Homo sapiens) (UniProt P14416); assay: Antagonist activity at human D2 dopamine receptor at <5 uM by scintillation proximity assay
Sequence of D(2) dopamine receptor (Homo sapiens) (P14416 whole entry): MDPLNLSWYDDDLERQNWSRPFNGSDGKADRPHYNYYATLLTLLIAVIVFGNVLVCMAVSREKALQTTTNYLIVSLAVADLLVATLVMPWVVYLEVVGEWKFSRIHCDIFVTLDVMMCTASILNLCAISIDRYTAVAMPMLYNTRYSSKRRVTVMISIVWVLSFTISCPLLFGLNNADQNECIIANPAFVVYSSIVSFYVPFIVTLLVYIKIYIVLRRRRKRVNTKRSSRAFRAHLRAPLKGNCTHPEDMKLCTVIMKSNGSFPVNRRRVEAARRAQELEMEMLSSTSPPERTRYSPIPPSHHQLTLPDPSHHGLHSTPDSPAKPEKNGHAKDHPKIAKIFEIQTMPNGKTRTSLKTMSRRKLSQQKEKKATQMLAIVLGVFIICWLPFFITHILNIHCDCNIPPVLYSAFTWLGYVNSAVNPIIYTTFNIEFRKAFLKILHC

[9] = target: Muscarinic acetylcholine receptor M1 (Homo sapiens) (UniProt P11229); assay: Agonist activity at human muscarinic 1 receptor assessed as change in intracellular calcium level at <5 uM by fluorescence assay; assay type: functional, cell-based
[10] = target: Vasopressin V1a receptor (Homo sapiens) (UniProt P37288); assay: Antagonist activity at human vasopressin V1a receptor assessed as change in intracellular calcium level at <5 uM by fluorescence assay; assay type: functional, cell-based
[11] = target: 5-hydroxytryptamine receptor 1B (Homo sapiens) (UniProt P28222); assay: Agonist activity at human 5HT1B receptor at <5 uM by scintillation proximity assay
Sequence of 5-hydroxytryptamine receptor 1B (Homo sapiens) (P28222 whole entry): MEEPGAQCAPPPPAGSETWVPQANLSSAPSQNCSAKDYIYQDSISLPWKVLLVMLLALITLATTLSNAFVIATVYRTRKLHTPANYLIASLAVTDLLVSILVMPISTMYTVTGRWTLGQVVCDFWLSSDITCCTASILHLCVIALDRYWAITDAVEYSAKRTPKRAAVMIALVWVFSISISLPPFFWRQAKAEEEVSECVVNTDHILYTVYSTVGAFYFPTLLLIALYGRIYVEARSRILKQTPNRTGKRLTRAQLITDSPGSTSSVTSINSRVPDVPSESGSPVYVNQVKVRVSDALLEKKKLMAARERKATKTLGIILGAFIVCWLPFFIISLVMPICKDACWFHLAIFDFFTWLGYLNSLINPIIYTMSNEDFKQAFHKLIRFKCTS

[12] = target: 5-hydroxytryptamine receptor 1B (Homo sapiens) (UniProt P28222); assay: Antagonist activity at human 5HT1B receptor at <5 uM by scintillation proximity assay
[13] = target: 5-hydroxytryptamine receptor 2A (Homo sapiens) (UniProt P28223); assay: Agonist activity at human 5HT2A receptor by assessed as change in intracellular calcium level at <5 uM by fluorescence assay; assay type: functional, cell-based
Sequence of 5-hydroxytryptamine receptor 2A (Homo sapiens) (P28223 whole entry): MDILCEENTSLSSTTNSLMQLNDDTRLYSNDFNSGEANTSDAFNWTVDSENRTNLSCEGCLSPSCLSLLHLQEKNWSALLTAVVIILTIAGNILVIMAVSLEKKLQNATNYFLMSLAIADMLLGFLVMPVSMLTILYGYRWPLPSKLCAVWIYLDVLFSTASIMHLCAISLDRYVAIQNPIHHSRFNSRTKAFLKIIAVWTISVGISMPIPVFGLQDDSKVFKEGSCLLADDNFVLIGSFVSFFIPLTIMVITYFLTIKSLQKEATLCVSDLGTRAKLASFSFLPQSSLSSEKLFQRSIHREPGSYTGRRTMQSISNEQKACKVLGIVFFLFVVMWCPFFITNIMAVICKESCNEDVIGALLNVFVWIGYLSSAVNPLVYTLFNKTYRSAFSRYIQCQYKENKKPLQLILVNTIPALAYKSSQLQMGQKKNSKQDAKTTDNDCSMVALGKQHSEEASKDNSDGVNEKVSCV

[14] = target: 5-hydroxytryptamine receptor 2A (Homo sapiens) (UniProt P28223); assay: Antagonist activity at human 5HT2A receptor assessed as change in intracellular calcium level at <5 uM by fluorescence assay; assay type: functional, cell-based
[15] = target: 5-hydroxytryptamine receptor 2C (Homo sapiens) (UniProt P28335); assay: Antagonist activity at human 5HT2C receptor assessed as change in intracellular calcium level at <5 uM by fluorescence assay; assay type: functional, cell-based
[16] = target: 5-hydroxytryptamine receptor 3A (Homo sapiens) (UniProt P46098); assay: Antagonist activity at human 5HT3 receptor assessed as change in intracellular calcium level at <5 uM by fluorescence assay; assay type: cell-based
[17] = target: Sodium-dependent serotonin transporter (Homo sapiens) (UniProt P31645); assay: Antagonist activity at human SERT transporter at <5 uM by scintillation proximity assay
[18] = target: Amine oxidase [flavin-containing] A (Homo sapiens, UniProt P21397); assay: Inhibition of human MAO-A at <5 uM by FLINT assay
Sequence of Amine oxidase [flavin-containing] A (P21397 whole entry): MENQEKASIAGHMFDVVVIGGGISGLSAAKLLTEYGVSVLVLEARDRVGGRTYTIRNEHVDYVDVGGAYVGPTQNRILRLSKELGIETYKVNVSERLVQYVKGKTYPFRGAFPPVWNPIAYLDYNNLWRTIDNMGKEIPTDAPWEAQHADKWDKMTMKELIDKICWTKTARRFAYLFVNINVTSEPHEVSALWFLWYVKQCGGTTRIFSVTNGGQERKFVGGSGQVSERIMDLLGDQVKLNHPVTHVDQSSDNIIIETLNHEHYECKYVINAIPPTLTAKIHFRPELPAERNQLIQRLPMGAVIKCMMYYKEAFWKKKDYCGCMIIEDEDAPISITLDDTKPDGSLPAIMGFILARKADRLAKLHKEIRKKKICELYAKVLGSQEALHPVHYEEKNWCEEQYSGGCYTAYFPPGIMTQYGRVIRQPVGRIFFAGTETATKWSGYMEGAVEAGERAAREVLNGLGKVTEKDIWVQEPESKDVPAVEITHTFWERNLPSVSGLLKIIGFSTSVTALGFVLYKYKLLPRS

[19] = target: 3',5'-cyclic-AMP phosphodiesterase 4B (Homo sapiens) (UniProt Q07343); assay: Inhibition of human PDE4B at <5 uM by luminescence assay
[20] = target: Tyrosine-protein kinase Lck (Homo sapiens) (UniProt P06239); assay: Inhibition of human LCK at <5 uM by IMAP assay
[21] = target: T1, Bromodomain-containing protein 9 (Homo sapiens) (UniProt Q9H8M2); details: Kasumi 1, 10 uM
T1 sequence (whole entry): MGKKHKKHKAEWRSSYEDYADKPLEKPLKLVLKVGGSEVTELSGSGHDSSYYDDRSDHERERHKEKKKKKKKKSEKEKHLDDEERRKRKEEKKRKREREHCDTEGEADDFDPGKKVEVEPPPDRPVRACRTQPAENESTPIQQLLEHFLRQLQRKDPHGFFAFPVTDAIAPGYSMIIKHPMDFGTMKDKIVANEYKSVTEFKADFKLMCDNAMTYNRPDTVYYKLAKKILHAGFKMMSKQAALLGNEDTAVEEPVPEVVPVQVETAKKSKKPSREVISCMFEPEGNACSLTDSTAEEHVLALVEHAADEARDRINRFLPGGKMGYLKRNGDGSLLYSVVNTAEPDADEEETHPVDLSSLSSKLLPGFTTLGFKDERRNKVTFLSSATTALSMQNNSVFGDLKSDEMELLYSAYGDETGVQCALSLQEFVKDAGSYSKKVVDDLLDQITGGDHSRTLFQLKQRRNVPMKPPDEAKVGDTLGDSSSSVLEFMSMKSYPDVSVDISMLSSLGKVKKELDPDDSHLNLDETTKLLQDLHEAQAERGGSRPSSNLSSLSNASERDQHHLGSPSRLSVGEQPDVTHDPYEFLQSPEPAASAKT

[22] = target: T1, Bromodomain-containing protein 9 (Homo sapiens); details: Kasumi 1, 10 uM; remark: listed apart in the source

Question: Which IC50 [1] does the source give for `CCn1cc(-c2cccc(C(F)(F)F)c2)c2sc(C(=N)NC3CCS(=O)(=O)CC3)cc2c1=O` here?
Answer: > 50.1 µM

Question: And the inhibition [2]?
Answer: inactive

Question: What about the “inhibition (INH)” value [3] of the same compound?
Answer: Not Active

Question: What about the logD [4] of the same compound?
Answer: 3.7

Question: And the inhibition [5]?
Answer: inactive

Question: What about the Activity [6] of the same compound?
Answer: inactive

Question: And the inhibition [7]?
Answer: inactive

Question: What about the inhibition [8] of the same compound?
Answer: inactive

Question: What about the Activity [9] of the same compound?
Answer: inactive

Question: And the inhibition [10]?
Answer: inactive

Question: What about the Activity [11] of the same compound?
Answer: inactive

Question: And the inhibition [12]?
Answer: inactive

Question: What about the Activity [13] of the same compound?
Answer: inactive

Question: And the inhibition [14]?
Answer: inactive

Question: What about the inhibition [15] of the same compound?
Answer: inactive

Question: What about the inhibition [16] of the same compound?
Answer: inactive

Question: And the inhibition [17]?
Answer: inactive

Question: And the “inhibition (INH)” value [18]?
Answer: Not Active

Question: And the inhibition [19]?
Answer: inactive

Question: And the inhibition [20]?
Answer: inactive

Question: What about the inhibition [21] of the same compound?
Answer: Active

Question: And the inhibition [22]?
Answer: Active
